Read-outs that look alike come from different tables or passages of the source.
Legend:
[1] = tested on: patients with locally advanced unresectable or metastatic, relapsed and/or refractory nonhematological malignancies; assay: Phase I dose escalation: MTD / DLT determination; type: in vivo, human
Procedure, shortened: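 I.v. test compound started at 0.45 mg/kg weekly in 28-day cycles (1 h infusion). Accelerated titration used single-patient cohorts with 100% increments up to 3.6 mg/kg, then 3 + 3 cohorts above 3.6 mg/kg. Schedule 2: weekly, 4 h infusion (minimum 2 h). Schedule 3: days 1, 4, 8 (later also 11, 15) of 21-day cycles, ≥4 h infusion, ≥6 h for doses >9.6 mg/kg. MTD/RP2D derived from DLTs.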

ERK1/2 kinase = conditions: read-out: enzymatic IC50; cited from earlier work
[2] = tested on: patient-derived xenograft (PDX) models of esophageal squamous cell carcinoma; conditions: cited from earlier work
[3] = tested on: models of head and neck SCC; conditions: cited from earlier work
[4] = Phase I plasma pharmacokinetics; type: in vivo, human
[5] = 11q13-amplified (11q-AMP) PDX models of esophageal SCC
[6] = 11q13WT PDX models of esophageal SCC

O=C1Nc2cc3[nH]nc(-c4ccncc4)c3cc2CN1Cc1ccccc1 [KO-947]
recommended dose (RP2D) ([1]; i.v. days 1, 4, 8, 11, and 15 every 21 days, ≥4-hour infusion): 8.5 mg/kg
patients who experienced DLTs ([1]; schedule 1 cohort 5, 5.4 mg/kg, grade 3 QTc prolongation and grade 3 retinopathy): 2/6
DLTs ([1]; schedule 1 cohorts 1-4 (0.45-3.6 mg/kg), six patients): no DLTs
maximum administered dose ([1]; schedule 2, once weekly, 28-day cycle, 4-hour infusion): 9.6 mg/kg
DLTs ([1]; schedule 2 cohort 9 (9.6 mg/kg), two patients of six): DLT of QTc prolongation
DLTs ([1]; schedule 2 cohorts 5-8 (4.8-7.2 mg/kg)): no DLTs
maximum administered dose ([1]; schedule 3, 21-day cycle): 11.3 mg/kg
DLTs ([1]; schedule 3 cohort 3, 6.4 mg/kg): One DLT of hypotension
DLTs ([1]; schedule 3 cohort 4 (8.5 mg/kg, n = 3)): No DLTs
DLTs ([1]; schedule 3 cohort 5 (11.3 mg/kg), one patient of six): DLT of an infusion-related reaction
DLTs ([1]; schedule 3 cohorts 1 or 2 (3.6-4.8 mg/kg), six patients): no DLTs
IC50 (ERK1/2 kinase): 10 nM
disease control rate [2, 5]: 77%
overall response rate [2, 5]: 51%
disease control rate [2, 6]: 21%
overall response rate [2, 6]: 3%
antitumor response ([3]; 11q-AMP models of head and neck cancer): Complete responses and tumor regression
overall response rate ([3]; mouse models of head and neck SCC with 11q-AMP): 56%
overall response rate ([3]; mouse models of head and neck SCC, 11q13WT): 9%
plasma concentration ([4]; 11.3 mg/kg, cohort 5 of schedule 3, 6-hour infusion, held for ∼4 hours): ~3600 ng/mL
dose proportionality of exposure, slope ([4]; after a single dose, noncompartmental analysis): 1.2
accumulation ([4]; all dosing schedules): None to minimal accumulation
half-life ([4]; human, plasma, intravenous): 6.5 to 24 h
half-life ([4]; human, plasma, intravenous, 3.6 mg/kg): ~6.65 h
Cmax ([4]; human, plasma, intravenous, 3.6 mg/kg, highest Cmax, 1-hour infusion): 3630 ng/mL
Vd ([4]; in vivo): moderate
plasma CL ([4]; in vivo): moderate
time at which Cmax was achieved (near the end of the infusion) ([4]; schedules 2 and 3): ~4 h

— article PMC11904481 (ESMO Open, 2025)
